Measured values taken from ChEMBL document CHEMBL1128566, “Inhibition of human neutrophil elastase. 3. An orally active enol acetate prodrug” (J Med Chem, 1995).

Tests used:
Neutrophil elastase [1] = molecular target: T1, Neutrophil elastase (Homo sapiens, UniProt P08246); assay: Binding affinity for purified Human neutrophil elastase was determined in the presence of pig liver esterase, in vitro.
T1 sequence (P08246 whole entry): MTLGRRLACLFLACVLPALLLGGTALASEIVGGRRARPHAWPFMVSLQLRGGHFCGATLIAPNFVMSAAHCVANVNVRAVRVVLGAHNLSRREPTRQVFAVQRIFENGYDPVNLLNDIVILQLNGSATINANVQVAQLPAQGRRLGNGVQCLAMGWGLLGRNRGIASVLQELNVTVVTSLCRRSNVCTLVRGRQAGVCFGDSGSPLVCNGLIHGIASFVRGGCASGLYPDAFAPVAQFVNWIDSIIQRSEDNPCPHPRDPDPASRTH
Outline: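 Partially purified HNE assayed with 12.5 units porcine liver esterase added, at a fixed inhibitor level (66 nM, 100 nM, 133 nM or 1.67 μM, depending on compound). Time course followed; Ki taken from the final rate after the enol acetate was fully hydrolysed. Controls: elastase plus substrate, with or without esterase.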

Neutrophil elastase [2] = molecular target: T1, Neutrophil elastase; assay: Binding affinity for purified Human neutrophil elastase was determined in vitro.
[3] = Half-life for the conversion of compound to ketone, was examined by 19F NMR spectroscopy in USP-simulated intestinal fluid, at 37 degree Centigrade.; type: ADME
Outline: (§1)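 Simulated intestinal fluid at pH 7.5, held at 37 or 50 °C. Half-life taken for conversion of enol acetate to the corresponding ketone.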

[4] = Half-life for the conversion of compound to ketone, was examined by 19F NMR spectroscopy in USP-simulated intestinal fluid, at 50 degree Centigrade.; type: ADME; outline: as §1
[5] = Half-life for the conversion of compound to ketone, was examined by 19F NMR spectroscopy in human blood plasma, at 37 degree Centigrade.; type: ADME, tissue-based
Outline: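 Human blood plasma incubated at 37 °C. Half-life measured for conversion of enol acetate to the corresponding ketone.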

Cricetinae gen. sp. = assay: Ability to inhibit HNE-induced pulmonary hemorrhage, was examined in vivo in hamsters, after administering the compound orally 30 min prior to intratracheal instillation of 25 microg of HNE; type: functional
Outline: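 Hamsters dosed po at various doses 30 min before intratracheal HNE (25 μg). Killed 1 h later; trachea cannulated and lavaged three times with saline (0.04 mL/g). Hemorrhage measured as BAL hemoglobin by spectrophotometry. One-way ANOVA with Dunnett's test against vehicle-treated animals (p ≤ 0.05). ED50 extrapolated from dose-response curves.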

[6] = Half-life for the conversion of compound to ketone, was examined by 19F NMR spectroscopy in USP-simulated gastric fluid, at 50 degree Centigrade.; type: ADME
Outline: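 Simulated gastric fluid at pH 1.2 and 50 °C, followed for up to 12 h. Conversion of enol acetate to the parent ketone tracked to give a half-life.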

SMILES | Ki (Neutrophil elastase [1]) | Ki (Neutrophil elastase [2]) | half-life [5] | ED50 (Cricetinae gen. sp.) | other results
CC(=O)O/C(=C(/NC(=O)[C@@H]1CCCN1C(=O)[C@@H](NC(=O)N1CCOCC1)C(C)C)C(C)C)C(F)(F)F | 150 nM | 6.3 µM |  |  | 
CCC(=O)O/C(=C(/NC(=O)[C@@H]1CCCN1C(=O)[C@@H](NC(=O)c1ccc(C(=O)N2CCOCC2)cc1)C(C)C)C(C)C)C(F)(F)C(F)(F)F | 25 nM |  |  |  | 
CC(=O)O/C(=C(/NC(=O)[C@@H]1CCCN1C(=O)[C@@H](NC(=O)c1ccc(C(=O)N2CCOCC2)cc1)C(C)C)C(C)C)C(F)(F)C(F)(F)F | 25 nM | > 2 µM | 25 min | 9 mg/kg | half-life [3]: 438 min; half-life [4]: 186 min
CC(=O)O/C(=C(\NC(=O)[C@@H]1CCCN1C(=O)[C@@H](NC(=O)c1ccc(C(=O)N2CCOCC2)cc1)C(C)C)C(C)C)C(F)(F)C(F)(F)F |  |  | 40 min |  | half-life [3]: 396 min
CC(C)=C(NC(=O)[C@@H]1CCCN1C(=O)[C@@H](NC(=O)c1ccc(C(=O)N2CCOCC2)cc1)C(C)C)C(=O)C(F)(F)C(F)(F)F |  | 8 µM |  |  | 
CC(=O)O/C(=C(/NC(=O)[C@@H]1CCCN1C(=O)[C@@H](NC(=O)c1ccc(C(=O)NS(=O)(=O)c2ccc(Cl)cc2)cc1)C(C)C)C(C)C)C(F)(F)F | 3 nM | 0.32 µM | 10 min | > 50 mg/kg | half-life [4]: 72 min
CC(=O)O/C(=C(/NC(=O)[C@@H]1CCCN1C(=O)[C@@H](NC(=O)c1ccc(C(=O)N2CCOCC2)cc1)C(C)C)C(C)C)C(F)(F)F | 16 nM |  | 15 min | > 75 mg/kg | half-life [3]: 174 min; half-life [6]: 2460 min
CC(C)[C@H](NC(=O)OC(C)(C)C)C(=O)N1CCC[C@H]1C(=O)NC(C)(C)C(=O)C(F)(F)C(F)(F)F |  | > 50 µM |  |  | 
CC(C)C(NC(=O)[C@@H]1CCCN1C(=O)[C@@H](NC(=O)c1ccc(C(=O)N2CCOCC2)cc1)C(C)C)C(=O)C(F)(F)C(F)(F)F (some centres not stated) |  |  |  | 15 mg/kg | 
CC(C)[C@H](NC(=O)c1ccc(C(=O)N2CCOCC2)cc1)C(=O)N1CCC[C@H]1C(=O)NCC(=O)C(F)(F)C(F)(F)F |  | 150 µM |  |  | 
CC(C)C(=O)O/C(=C(/NC(=O)[C@@H]1CCCN1C(=O)[C@@H](NC(=O)c1ccc(C(=O)N2CCOCC2)cc1)C(C)C)C(C)C)C(F)(F)C(F)(F)F | 25 nM |  |  |  | 
CC(C)C(NC(=O)[C@@H]1CCCN1C(=O)[C@@H](NC(=O)c1ccc(C(=O)N2CCOCC2)cc1)C(C)C)C(=O)C(F)(F)F (some centres not stated) |  |  |  | > 50 mg/kg | 
